# The list is not random: actives were taken first. Their share in the collection is about 5.3%.
# PLK1 PBD inh = blocks phosphopeptide binding to human Plk1 polo box domain; P53350; Plk1 PBD phosphopeptide binding, fluorescence polarization; inhibition, %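 (tested at about 20 µM)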; 97,000 tested, 0.13% active; in the data active = inhibition above about 34%, passing the limit was not always enough
# Rev-RRE block = inhibitors of HIV-1 Rev-RRE RNA interaction. P05866. Rev peptide-RRE RNA binding, FRET. inhibition, % at 8 µM. 97,000 tested, 0.79% active;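 active = inhibition above the screen-wide mean plus 3 SD, cut at about 35% in these data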;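 note: 0% = median DMSO wells and 100% = median Neomycin B control wells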
#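 Test system – labelled RRE RNA duplex and labelled Rev peptide · Signal – fluorescein-to-Cy5 FRET, 480 nm excitation · Evaluation – % inhibition of FRET ratio versus controls · Benchmarks – DMSO low control, neomycin B high control · Incubation – 5 min RNA-compound premix plus 15 min binding step, 25 °C · Medium – HEPES pH 7.5 salt buffer with EDTA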
# PLK1 kinase inh = blocks human PLK1 kinase activity. inhibition, % at 10 µM. 97,000 tested, 0.53% active. recombinant PLK1 kinase, TR-FRET peptide phosphorylation;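 active = inhibition of 50% or more in the single-concentration screen; inactive = inhibition below 50%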;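 note: 0% = DMSO max control and 100% = H-89 dihydrochloride min control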
# EphB4 ephrin blk = blocks human EphB4 binding to ephrin-B2. inhibition, % at 7 µM. 97,000 tested, 0.15% active. EphB4 LBD / TNYL-RAW-Alexa532 peptide, fluorescence polarization. AID 720;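 active = inhibition above the screen-wide mean inhibition plus 3 SD, cut at about 15% in these data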;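 note: 0% = DMSO wells and 100% = excess unlabeled TNYL-RAW peptide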
# Target sequence (P54760 whole entry, looked up, the tested form may be a part): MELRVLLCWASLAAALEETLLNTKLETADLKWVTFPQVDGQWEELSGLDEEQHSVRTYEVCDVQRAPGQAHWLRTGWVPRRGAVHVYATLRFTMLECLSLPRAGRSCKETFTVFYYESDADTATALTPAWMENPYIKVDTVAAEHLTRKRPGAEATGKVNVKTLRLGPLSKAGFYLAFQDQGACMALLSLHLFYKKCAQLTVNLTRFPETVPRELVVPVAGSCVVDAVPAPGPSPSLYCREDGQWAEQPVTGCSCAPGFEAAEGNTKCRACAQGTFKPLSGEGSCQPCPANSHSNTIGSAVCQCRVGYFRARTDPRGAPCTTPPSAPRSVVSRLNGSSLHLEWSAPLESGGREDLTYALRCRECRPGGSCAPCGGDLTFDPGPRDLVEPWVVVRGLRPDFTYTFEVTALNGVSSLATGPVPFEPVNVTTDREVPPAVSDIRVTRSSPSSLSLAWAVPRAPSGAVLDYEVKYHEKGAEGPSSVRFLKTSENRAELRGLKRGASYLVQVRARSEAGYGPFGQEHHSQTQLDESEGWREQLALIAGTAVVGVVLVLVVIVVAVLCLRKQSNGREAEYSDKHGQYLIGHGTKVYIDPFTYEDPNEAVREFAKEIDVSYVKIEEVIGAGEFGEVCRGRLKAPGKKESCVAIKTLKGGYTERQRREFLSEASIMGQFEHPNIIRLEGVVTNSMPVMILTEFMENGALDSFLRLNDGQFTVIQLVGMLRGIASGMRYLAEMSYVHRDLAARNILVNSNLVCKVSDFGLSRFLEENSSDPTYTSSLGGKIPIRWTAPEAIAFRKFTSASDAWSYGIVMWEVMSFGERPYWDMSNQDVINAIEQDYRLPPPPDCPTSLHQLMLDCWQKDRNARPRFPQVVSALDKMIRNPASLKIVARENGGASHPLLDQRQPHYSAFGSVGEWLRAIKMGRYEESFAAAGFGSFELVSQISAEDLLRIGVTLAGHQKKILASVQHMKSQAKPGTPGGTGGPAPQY
# Cav3 T inh = blocks human Cav3.2 T-type calcium channel; Cav3.2-expressing cells, Fluo-4 calcium fluorescence FDSS; stronger effect = lower value; AID 449739; B-score at 10 µM; O95180; 100,000 tested, 4% active;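 active = single-dose well whose peak fluorescence ratio is a statistical outlier from its plate by either plate-standardised score or position-corrected B-score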
# FAK inh = FAK (human) kinase inhibition; Q05397; biochemical FAK kinase activity assay; inhibition, %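 (tested at 7 µM)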; 97,000 tested, 0.84% active; AID 727; in the data active = inhibition above about 19%;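 note: 0% = DMSO and 100% = reference compound high control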
# An asterisk follows results filed as active; . = no result given; [ ] = remark or other dose.
SMILES,PLK1 PBD inh,Rev-RRE block,PLK1 kinase inh,EphB4 ephrin blk,Cav3 T inh,FAK inh
O=C1c2cnccc2CN1Cc1ccccc1,5.4,10.6,-7.2,6.6,-0.0875,2.1
CC(C)(C)c1cc(S(=O)(=O)CCc2ccccn2)cc(C(C)(C)C)c1F,7.1,5.6,-6.7,-0.5,-4.01*,-0.3
Cc1nnc(SCC(=O)Nc2nccs2)[nH]c1=O,9.3,-1.1,0.0,3.2,1.31,-5.3
Cc1cc(=O)[nH]c(SCC(=O)Nc2ccccc2C#N)c1C#N,1.4,6.5,-9.6,0.7,-0.176,-2.9
CC(C)CCOC(=O)/C(=C/c1ccco1)NC(=O)/C=C/c1ccccc1,-0.6,13.8,-8.5,-0.5,-5.78*,1.2
O=C(CSc1nnc(COc2ccc(Cl)cc2)o1)N1CCN(c2ccccc2)CC1,.,.,.,.,0.692,.
CCn1c(CC(=O)Nc2cccc(OC)c2)nnc1SCC(=O)Nc1nccs1,-16.2,6.6,7.1,3.0,-5*,-1.6
COc1ccc(NC(=O)CSc2nc3ccccc3cc2Cc2ccccc2)cc1,-1.8,4.0,-5.2,-5.4,-4.19*,-9.1
Cc1cccc2cc(C#N)c(NCCNS(=O)(=O)c3ccc4c(c3)OCCO4)nc12,-14.4,12.4,1.4,3.5,-4.19*,-4.1
N#C/C(=C\c1ccc(N2CCCC2)c([N+](=O)[O-])c1)c1nc2ccccc2[nH]1,15.5,37.3*,-20.1,-7.1,-1.22,12.7
CCN(CC)c1ccc(N=Cc2ccc(N(CC)CC)cc2O)cc1,-67.3,96.0*[fluorescence artefact?],-6.9,-3.1,-1.54,5.1
CCN(CC)c1ccc(/C=C2\C(=O)N(c3ccc([N+](=O)[O-])cc3)N=C2N2CCOCC2)cc1,-16.5,6.5,-21.7,-0.5,.,2.7
CCCC(=O)Nc1sc(C)c(C)c1C(=O)Nc1cccc(C)c1,-6.6,12.8,-6.2,2.3,-0.26,6.4
Cc1nn(Cc2ccc(Cl)cc2)c(C)c1NC(=O)c1c(-c2ccccc2)noc1C,13.8,6.4,-14.7,11.6,-2.51,6.7
O=C(NNC1=C(C(=O)C(F)(F)F)CCC1)c1ccc(Br)cc1,13.6,1.2,-10.1,3.5,-5.09*,-7.4
CCc1nnc(NC(=O)CSc2nnc(-c3c[nH]c4ccccc34)n2CC)s1,15.3,6.3,-8.1,5.0,-0.0741,-3.3
Cc1ccc(CC(=O)Nc2nc3ccccc3s2)cc1,-32.0,4.6,-4.4,2.6,-6.7*,4.9
CN(C)CCNC(=O)c1c(CSc2ccc(Cl)cc2)noc1C(=O)NCc1ccccc1,.,.,.,.,-1.71,.
O=C(c1ccc(F)cc1)C1CCN(CCn2c(=S)[nH]c3ccccc3c2=O)CC1,.,.,.,.,-4.82*,.
COc1cccc(NC(=O)Cc2cn(C)c3ccccc23)c1,6.7,5.1,-1.2,1.2,-4.5*,-1.2
CCC(NC(=O)Nc1nnc(C(F)(F)F)s1)(C(F)(F)F)C(F)(F)F,-3.5,2.6,-12.2,-7.7,-7.81*,-0.1
CCOC(=O)Cc1csc(NC(=O)COc2ccc(N(C)S(=O)(=O)c3cccs3)cc2)n1,.,.,.,.,-4.67*,.
O=C(COc1ccc(Cl)cc1Cl)N1CCCN(C(=O)COc2ccc(Cl)cc2Cl)CC1,7.3,8.7,-5.0,9.5,-4.58*,-1.0
CCC(C)c1nc2ccsc2c(N2CCOC2=O)c1-c1ccccc1 (centres undefined),.,.,.,.,-1.48,.
Cc1ccc(S(=O)(=O)CC(=O)Nc2nc(-c3ccccc3)cs2)cc1,-4.2,14.7,-6.7,0.6,-7.22*,1.2
SMILES,PLK1 PBD inh,Rev-RRE block,PLK1 kinase inh,EphB4 ephrin blk,Cav3 T inh,FAK inh
N#CC1=C(N)N(c2ccccc2)C(c2cccc([N+](=O)[O-])c2)C1(C#N)C#N (centres undefined),-9.9,2.2,-7.0,4.4,-6.64*,8.1
CN1CCN(S(=O)(=O)c2ccc(NC(=O)Cc3cccs3)cc2)CC1,-4.1,3.7,-16.8,-6.0,-0.295,0.5
O=C(CCC1CCCCC1)N1CCN(Cc2ccc3c(c2)OCO3)CC1,-18.6,10.6,-11.1,5.4,-1.13,-0.1
COC(=O)C1=C(C)N=C2SC(C)C(=O)N2C1c1cccs1 (centres undefined),1.6,2.0,-8.4,-1.1,-0.0386,-1.1
C/C(=N\NC(=O)CC1N=C(Cc2ccccc2)NNC1=O)c1ccc(Cl)cc1Cl (centres undefined),7.6,-1.8,-7.2,-7.2,-4.7*,-0.7
COc1ccc(OC)c(/C(O)=C/C(=O)C(=O)Nc2ccccc2OC)c1,-15.4,7.2,1.6,1.7,-8.53*,-1.0
CCCCS(=O)(=O)c1sc2nc3c(cc2c1N)CCCC3,30.0,8.5,-0.8,-0.1,-1.01,7.0
Cc1ccc(Cn2ncc3c(N4CCN(Cc5ccc(Cl)cc5)CC4)ncnc32)cc1,4.8,-2.0,-7.8,-3.3,.,-7.3
CSc1cccc(NC(=O)CN(c2cccc(C)c2)S(C)(=O)=O)c1,-3.2,-0.7,0.8,0.1,-4.29*,0.4
Nc1c2c(=O)oc(-c3ccccc3)cc2nn1-c1ccccc1,-6.6,4.5,-11.8,3.9,.,2.8
COc1ccc2c(c1)CC1c3c(cc4c(c3-2)OCO4)CC[N+]1(C)[O-] (centres undefined),.,.,.,.,0.257,.
COc1nnc(-c2ccc(N3CCCCC3)c(NC(=O)C3CCCCC3)c2)c2ccccc12,-0.2,15.7,-3.0,-2.1,.,-0.1
CCCSc1nnc(NC(=O)c2sc3nc(-c4cccs4)ccc3c2N)s1,-87.4,105.5*[fluorescence artefact?],-6.5,0.9,-9.92*,-1.3
Cc1ccc(S(=O)(=O)N2CCC(=O)N(C(COCc3ccc(Cl)cc3)Cc3ccccc3)CC2)cc1 (centres undefined),.,.,.,.,0.871,.
Cc1ccc(/C=C/c2ccc(=O)n(Cc3ccccc3Cl)n2)cc1,-1.0,14.2,-26.5,2.3,-0.639,0.7
Cc1nn(-c2ccc(C(=O)Nc3nnc(C4CC4)s3)cc2)c(C)c1Cl,3.3,-0.2,-7.5,6.4,0.165,0.2
COc1ccc(/C=C2/SC(c3ccc(C)cc3)=NC2=O)cc1OC,-60.9,114.4*[fluorescence artefact?],-32.6,-6.5,-2.63,-0.2
CC(C)N(C(=O)COc1ccc(Br)cc1Cl)C(C)C,-17.9,15.1,-13.4,3.9,-5.55*,-0.4
Cc1c(Br)c([N+](=O)[O-])nn1C(C)C(=O)Nc1c(C)n(C)n(-c2ccccc2)c1=O (centres undefined),13.1,0.9,-16.7,-2.5,-0.274,0.7
COc1ccc(S(=O)(=O)Nc2cc(C)c(O)c(S(=O)(=O)c3ccccc3)c2)cc1,.,.,.,.,-5.07*,.
COC(=O)C1CSc2[nH]c(=O)sc2C1c1ccccc1 (centres undefined),-25.6,78.5*,-16.7,7.4,0.592,0.4
CCOc1ccc(C(CCc2ccccc2)NC(=O)c2ccccc2)cc1OCC (centres undefined),-19.2,-0.8,-13.9,5.8,-5.13*,-2.7
CCO[C@@H]1OC(C(=O)N2CCOCC2)=C[C@H](c2ccccc2)[C@H]1CCCO,.,.,.,.,0.219,.
CCN(CCO)C(=O)CC(c1ccccc1)c1cc(Br)ccc1O (centres undefined),-6.6,2.5,-14.6,-0.6,-0.75,-0.8

# From PubChem
